Screening data (PubChem BioAssay)
Cardio protect = myocardial damage modulation in H9c2 cells | H9c2 cardiomyocytes, H2O2 injury protection, ATPLite, 2 h | protection from H2O2 cell death, % at 20 µM | hit rate 0.63% among 360,000 | AID 588492;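 active = compounds giving at least 50% protection of heart cells from peroxide-induced death in the single-dose screen, raw or plate-pattern-corrected value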;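 note: 0% = DMSO wells with peroxide and 100% = DMSO wells without peroxide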
PP5 primary = inhibitors of human protein phosphatase 5 (PP5) | purified PP5c, OMFP substrate fluorescence | hit rate 0.18% among 320,000 | inhibition, % at 6.7 µM | P53041;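 active = inhibition above the campaign's mean inhibition across all tested compounds plus 3 SD, cut at about 9.5% in these data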;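 note: 0% = DMSO only and 100% = 100 µM cantharidin control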
Target sequence (P53041 whole entry, looked up): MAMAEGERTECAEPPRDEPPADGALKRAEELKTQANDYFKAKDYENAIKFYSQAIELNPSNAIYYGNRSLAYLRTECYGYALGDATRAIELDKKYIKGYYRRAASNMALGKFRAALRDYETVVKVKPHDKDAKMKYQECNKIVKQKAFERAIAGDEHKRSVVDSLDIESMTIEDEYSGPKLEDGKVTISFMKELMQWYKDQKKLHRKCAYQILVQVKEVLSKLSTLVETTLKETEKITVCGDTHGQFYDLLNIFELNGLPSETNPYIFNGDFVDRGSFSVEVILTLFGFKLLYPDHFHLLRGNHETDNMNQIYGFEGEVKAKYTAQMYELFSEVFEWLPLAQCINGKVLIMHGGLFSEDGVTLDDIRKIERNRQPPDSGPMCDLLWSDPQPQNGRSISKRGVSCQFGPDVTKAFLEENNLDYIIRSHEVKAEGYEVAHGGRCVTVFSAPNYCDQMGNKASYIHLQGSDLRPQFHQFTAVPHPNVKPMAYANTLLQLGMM
Fh CTSL1 inh = blocks F. hepatica cathepsin L1 in PFM18AAP counter-screen | recombinant F. hepatica cathepsin L1, Z-Leu-Arg-MCA fluorescence | inhibition, % at 5.96 µM | hit rate 0.49% among 300,000;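 active = inhibition above the mean of all tested compounds plus 3 SD, set per screening campaign, cut at about 17% in these data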;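 note: 0% = plate median of test compound wells and 100% = 1 µM Z-Phe-Ala-diazomethylketone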
p-CIP stab down = lowers stability of the mouse p/CIP coactivator protein | Q05BA5 | F442A p/CIP-EGFP cells, EGFP fluorescence, 16 h | decrease of EGFP signal, % at 10 µM | hit rate 0.01% among 290,000 | AID 1984;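 active = EGFP signal decrease of at least 30% at 10 µM or well 3 SD below plate mean, unless failing retest; inactive = the rest, including hits failing retest or dose response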
T cruzi inh = T. cruzi replication inhibition; AID 1885; inhibition, % (no concentration beside the values); hit rate 1.4% among 300,000; T. cruzi beta-gal in NIH3T3, luminescence, 90 h;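 active = mean inhibition across valid replicates above about 55%, limit read from the data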;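 note: signal also drops with host cell toxicity which is not excluded here; 0% = plate median of DMSO wells and 100% = zero luminescence signal; higher percent means less beta-gal luminescence so fewer parasites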
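System: Mouse NIH/3T3 fibroblasts infected with β-gal-expressing T. cruzi Tulahuen C4 | Quantity: NIH/3T3 cells, 5,000 per well | Reagent: 5000 reporter trypomastigotes per well | Dosing: Compound pinned at 50 nL/well, DMSO | Schedule: 3 h host attachment, then at least 90 h co-culture | Detection: GalScreen luminescence, 60 min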
GASC-1 inh = inhibitors of human GASC-1 (JMJD2C) demethylase | Q9H3R0 | GST-JMJD2C(1-420) H3K9me3 demethylation, DELFIA europium | inhibition, % at 2.35 µM | hit rate 0.069% among 330,000 | AID 2099;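 active = more than half of a compound's replicate wells show inhibition beyond 50%, single wells judged on their own value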;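 note: signal counts dimethyl H3K9 product captured on neutravidin plate; 0% = median of DMSO wells and 100% = 0.3 times that DMSO median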
Starred values were filed as active, the others as inactive; i = inactive; x = no result shown. An excerpt weighted towards active compounds, which were near 2.4% of everything screened.

SMILES	Cardio protect	PP5 primary	Fh CTSL1 inh	p-CIP stab down	T cruzi inh	GASC-1 inh
Cc1cc(C)c(NC(=O)CN2C(=O)NC3(CCCCC3)C2=O)c(C)c1	0	-4	2	-1	-8	6
C=C1SC(Nc2c(C)cc(C)cc2C)=NC12CCCCC2	-12	0	-1	-1	67*	-5
CCOC(=O)/C=C/C(=O)Nc1cccc([N+](=O)[O-])c1	-19	-1	18*	-1	35	2
CC(=O)c1cccc(NC(=O)CSc2ccc(-c3ccccn3)nn2)c1	36	4	6	2	-10	10
COc1ccc2cc(Br)ccc2c1CC(=O)NCCCN1CCOCC1	0	1	-5	x	4	57*
O=C(OCc1cccc(Cl)c1)c1cc(S(=O)(=O)N2CCCCC2)ccc1N1CCOCC1	-9	1	3	-13	10	-20
CCCCCC(=O)Nc1cc(S(=O)(=O)N2CCOCC2)ccc1N1CCCCC1	-1	0	5	x	15	6
Cc1ccc(Nc2nc(N)nc(CCl)n2)cc1	-5	2	-2	-8	3	-6
CCc1ccc(C(=O)NNC(=O)c2cccc(S(=O)(=O)N3CCN(C)CC3)c2)cc1	1	x	x	x	x	x
O=C(CSc1nnc(-c2ccccc2O)n1Cc1ccccc1)NNC(=O)c1ccccc1O	43	3	-2	4	1	5
COc1cccc(CC2(CO)CCCN(Cc3ccc(-c4ccco4)cc3)C2)c1 (stereo not drawn)	10	-1	-7	-8	58*	-4
NC(=O)c1nsc(C(=O)N(Cc2ccco2)C(C(=O)NCc2ccccc2)c2ccc(O)cc2)c1N (stereo not drawn)	58*	2	-3	-8	5	-9
CCOC(=O)C1CCN(Cc2ccccc2C(F)(F)F)CC1	0	2	-1	-20	-14	-14
COc1ccc(C)cc1NC(=O)CN1CCN(S(=O)(=O)c2ccc3ccccc3c2)CC1	-2	3	x	x	x	17
Cc1ccc(Sc2nnc(Cc3ccccc3)c3ccccc23)cc1	13	1	0	-9	62*	-3
CCC(c1nnnn1C(C)(C)C)N(Cc1cccs1)Cc1cc2cc(C)c(C)cc2n2nnnc12 (stereo not drawn)	x	0	19*	x	56*	-3
Nc1cc(-c2ccc(Cl)cc2)nn1-c1ccccc1	-5	3	0	-5	0	-32
Fc1ccc(CNc2nc(-c3cccnc3)nc3ccccc23)cc1	-2	4	0	-10	56*	-9
COc1ccc(O)c(/C=N/NC(=O)c2ccc(OCc3cccc(Br)c3)cc2)c1	25	3	4	-5	73*	26
CC(C)(CNC(=O)COc1ccccc1Cc1ccccc1)N1CCOCC1	4	-1	-3	21	18	-6
CC(C)CSc1nnc(N)s1	16	0	-3	1	-7	-2
Cn1c(=O)c2cc(NC(=O)c3ccccc3Cl)c(=O)oc2n(C)c1=O	14	3	27*	4	-19	16
Cc1ccc(C)c(OCCn2ccnc2)c1	0	4	-1	0	-19	i
O=C(CC1CCCC1)NNC(=O)c1ccc(Br)cc1	3	1	x	x	x	7
Cc1ccn(CC(=O)NC2CC(C)(C)Cc3c2cnn3-c2ccc(F)cc2)n1 (stereo not drawn)	-3	0	0	-9	2	-18
SMILES	Cardio protect	PP5 primary	Fh CTSL1 inh	p-CIP stab down	T cruzi inh	GASC-1 inh
COC(=O)c1ccc(NC(=O)CCN2CCN(Cc3ccccc3)CC2)cc1	-3	3	2	1	65*	8
CC1CCCCC1NC(=O)NC(=O)CCl (stereo not drawn)	-10	3	7	-19	-16	-3
CCOC(=O)NC(=O)CSc1ccc(S(=O)(=O)N(C)C2CCCCC2)cn1	1	2	x	x	x	1
Nc1c(C(=O)NCCc2ccc(Cl)cc2)sc2ccc(S(=O)(=O)N3CCCCC3)cc12	x	2	0	-4	59*	-7
CN1CCN(c2ccc(S(=O)(=O)N3CCCCC3)cc2NC(=O)c2ccc(C#N)cc2)CC1	6	0	-17	-10	56*	0
CCCCNC(=O)/C(=C\c1ccc([N+](=O)[O-])o1)NC(=O)c1ccccc1	2	-3	1	4	63*	-21
Cc1ccc(-c2c[n+](Cc3ccc(Cl)cc3)c3n2CCC3)cc1	-10	-1	-2	-11	61*	-4
COC(=O)c1cc2c(=O)n3ccccc3nc2n(Cc2cccnc2)c1=N	x	3	-1	x	-13	-6
CCOc1cc(CNc2ccc(Br)cc2)cc(Br)c1OCC(=O)NC(C)(C)C	-13	2	1	3	66*	2
COc1ccc(-c2cc(C(F)(F)F)n3nc(C(=O)N4CCN(C(=O)c5ccco5)CC4)cc3n2)cc1	55*	2	-1	-2	-1	-5
CCc1ccc2oc(-c3ccc(OC)cc3)cc(=Nc3c(C)n(C)n(-c4ccccc4)c3=O)c2c1	-19	-1	-9	-2	64*	-8
CCCn1c(=N)n(CC(=O)c2ccc([N+](=O)[O-])cc2)c2ccccc21	-34	4	18*	-2	29	-7
O=C(CCNS(=O)(=O)c1ccc(Br)s1)Nc1ccc(Cl)cc1	-2	3	-2	-12	58*	-4
CCCCN(C)Cc1cc(=O)oc2ccc3ccccc3c12	-2	0	0	-1	-5	-12
O=C(CNC(=O)c1ccccn1)N=Nc1c(O)[nH]c2ccccc12	20	0	6	-5	3	-4
CCOc1ccc(-n2c(C)c(C(=O)O)c3cc(OC)ccc32)cc1	-4	1	0	-13	-2	-1
CCOC(=O)c1cc(-c2ccccc2)sc1NC(=O)CC	-6	0	5	-7	10	-4
COc1ccc(-c2cc(C(F)(F)F)nc(NCc3cccs3)n2)cc1	-15	0	-1	-2	55*	6
CCCC(=O)Nc1nc2ccc(NC(=O)c3ccc(Br)o3)cc2s1	73*	-1	2	-5	3	-7
COc1ccccc1C(=O)NCC(=O)OCC(=O)Nc1cccc(S(=O)(=O)N(C)C)c1	8	1	-14	-2	-10	2
Cc1ccc(C(=O)NCc2ccc(Cl)cc2)cc1S(=O)(=O)N1CCCCC1	-8	1	x	x	x	-2
COc1ccc(CC(C)N2CCN(Cc3ccccc3)CC2)c(OC)c1 (stereo not drawn)	-4	5	-6	-8	61*	-2
CCN1/C(=C/c2ccc3cc(C)cc(C)c3[n+]2CC)Sc2cc(C)ccc21	-30	x	x	-192	x	x
COC(CN(C(=O)CCl)C(C(=O)NC1CCCCC1)c1ccccc1C)OC (stereo not drawn)	-8	0	20*	12	-8	3
CCOC(=O)C1(C)CCN1C(=O)c1oc2ccccc2c1C (stereo not drawn)	-5	x	x	x	x	x
